Reference: ChEMBL document CHEMBL1138733, “Chimeric cyclodepsipeptides as mimetics for the anthelmintic PF1022A” (2004)

What was measured:
Haemonchus contortus [1] = assay: anthelmintic activity as the eggs per gram of faeces in sheep infected with 5000 Haemonchus contortus L3 larvae at 0.01 mg/kg
Haemonchus contortus [2] = assay: anthelmintic activity as the percent reduction in faecal egg count in sheep infected with 5000 Haemonchus contortus L3 larvae at 0.01 mg/kg
Bos taurus [3] = assay: anthelmintic activity as the percent reduction in faecal egg count in sheep infected with 5000 Haemonchus contortus L3 larvae at 0.1 mg/kg; format: functional, Ovis aries, Feces
In short: (§1)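 Merino or Schwarzkopf sheep (25–35 kg) infected with 5000 H. contortus L3, dosed after the pre-patency period, orally in gelatine capsules or intravenously. Faecal egg counts by Wetzel-modified McMaster method, per gram of fresh faeces, at regular intervals before and after treatment. Activity as eggs per gram and percent reduction versus pretreatment. Untreated controls sampled at matching times.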

Bos taurus [4] = assay: anthelmintic activity as the eggs per gram of faeces in sheep infected with 5000 Haemonchus contortus L3 larvae at 0.1 mg/kg; format: functional, Ovis aries, Feces
In short: as §1

SMILES | Activity (Haemonchus contortus [1]) [eggs/g] | Reduction (Haemonchus contortus [2]) [%] | Reduction (Bos taurus [3]) [%] | Activity (Bos taurus [4]) [eggs/g]
CC(C)C[C@H]1C(=O)O[C@H](Cc2ccccc2)C(=O)N(C)[C@@H](CC(C)C)C(=O)O[C@H](C)C(=O)N(C)[C@@H](CC(C)C)C(=O)N2CCC[C@@H]2C(=O)N2CCC[C@H]2C(=O)O[C@H](C)C(=O)N1C | 50 | 98 | – | –
CC(C)C[C@H]1C(=O)O[C@H](Cc2ccccc2)C(=O)N(C)[C@@H](CC(C)C)C(=O)O[C@H](C)C(=O)N(C)[C@@H](CC(C)C)C(=O)O[C@H](Cc2ccccc2)C(=O)N(C)[C@@H](CC(C)C)C(=O)O[C@H](C)C(=O)N1C | 573 | 43 | 100 | 0
CC(C)C[C@H]1C(=O)N[C@H]2CCC3SC[C@@H](C(=O)O[C@H](C)C(=O)N(C)[C@@H](CC(C)C)C(=O)O[C@H](Cc4ccccc4)C(=O)N(C)[C@@H](CC(C)C)C(=O)O[C@H](C)C(=O)N1C)N3C2=O (stereo partly drawn) | 83 | 95 | – | –
